# Laboratory results reported in ChEMBL document CHEMBL2086314, “Synthesis and anticonvulsant activity of new N-Mannich bases derived from 3-(2-fluorophenyl)- and 3-(2-bromophenyl)-pyrrolidine-2,5-diones. Part II” (Bioorg Med Chem, 2012).
# Calls of active or inactive are those of the source. No cut-off for these calls is given here.
# What was measured:
# [1] = system: Mus musculus; assay: Anticonvulsant activity in CF-1 albino mouse assessed as protection from maximal electric shock-induced seizures at 300 mg/kg, ip measured after 0.5 hrs; format: functional, organism-based; parameters: dose 300 mg/kg
# Outline: (§1)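 Male CF-1 mice dosed ip at 30, 100 or 300 mg/kg, suspension in 0.5% methylcellulose/water. MES: corneal electrodes primed with electrolyte containing anaesthetic, 50 mA, 60 Hz, 0.2 s. Examined 0.5 and 4 h after dosing. Value is the minimum dose protecting half or more of the animals.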
# [2] = system: Mus musculus; assay: Anticonvulsant activity in ip dosed CF-1 albino mouse assessed as protection from maximal electric shock-induced seizures measured after 4 hrs; format: functional; conditions: read-out: MED; outline: as §1
# [3] = system: Mus musculus; assay: Neurotoxicity in CF-1 albino mouse assessed as motor impairment at 300 mg/kg, ip measured after 0.5 hrs by rotarod test; format: toxicity, organism-based; parameters: dose 300 mg/kg, route intraperitoneal; conditions: in vivo
# Outline: (§2)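 Rotarod neurotoxicity in male CF-1 mice given ip doses of 30, 100 or 300 mg/kg (0.5% methylcellulose suspension), examined 0.5 and 4 h after dosing. Impairment means failing to hold balance on the rod for 1 min. Value is the minimum dose causing toxicity in half or more of the animals; response comments are recorded.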
# [4] = system: Mus musculus; assay: Neurotoxicity in CF-1 albino mouse assessed as motor impairment at 300 mg/kg, ip measured after 4 hrs by rotarod test; format: toxicity, organism-based; parameters: dose 300 mg/kg, route intraperitoneal; conditions: in vivo; outline: as §2
# [5] = system: Rattus norvegicus; assay: Anticonvulsant activity in Sprague-Dawley rat assessed as protection from maximum electric shock-induced seizures at 30 mg/kg, po measured after 0.25 hrs; format: functional
# Outline: (§3)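 Male Sprague–Dawley rats, four per group, given 30 mg/kg orally as a suspension in 0.5% methylcellulose/water. MES stimulus 150 mA, 60 Hz, 0.2 s via corneal electrodes. Tested at 0.25, 0.5, 1, 2 and 4 h; value is rats protected out of four.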
# [6] = system: Rattus norvegicus; assay: Anticonvulsant activity in Sprague-Dawley rat assessed as protection from maximum electric shock-induced seizures at 30 mg/kg, po measured after 0.5 hrs; format: functional; outline: as §3
# [7] = system: Rattus norvegicus; assay: Anticonvulsant activity in Sprague-Dawley rat assessed as protection from maximum electric shock-induced seizures at 30 mg/kg, po measured after 1 hr; format: functional; outline: as §3
# [8] = system: Rattus norvegicus; assay: Anticonvulsant activity in Sprague-Dawley rat assessed as protection from maximum electric shock-induced seizures at 30 mg/kg, po measured after 2 hrs; format: functional; outline: as §3
# [9] = system: Rattus norvegicus; assay: Anticonvulsant activity in Sprague-Dawley rat assessed as protection from maximum electric shock-induced seizures at 30 mg/kg, po measured after 4 hrs; format: functional; outline: as §3
# [10] = system: Rattus norvegicus; assay: Neurotoxicity in Sprague-Dawley rat assessed as motor impairment at 30 mg/kg, po by rotarod test; format: toxicity, organism-based; parameters: dose 30 mg/kg, route oral; conditions: in vivo
# Outline: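 Male Sprague–Dawley rats, four animals, oral 30 mg/kg in 0.5% methylcellulose/water. Motor impairment on the rotarod (failure to keep balance for 1 min) assessed alongside MES at five times from 0.25 to 4 h.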
# [11] = system: Rattus norvegicus; assay: Anticonvulsant activity in po dosed Sprague-Dawley rat assessed as protection from maximum electric shock-induced seizures; format: functional
# Outline: (§4)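 Male Sprague–Dawley rats dosed orally (0.5% methylcellulose suspension). MES 150 mA, 60 Hz, 0.2 s; rotarod impairment is failure to keep balance for 1 min. Groups of eight, at the previously estimated time of peak effect, with doses varied until at least three points fell in the 10–90% range. ED50/TD50 with 95% confidence intervals from regression; PI = TD50/ED50.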
# [12] = Neurotoxicity in po dosed Sprague-Dawley rat assessed as motor impairment measured at time of peak effect by rotarod test; format: toxicity, organism-based; conditions: in vivo; outline: as §4
# [13] = organism: Rattus norvegicus; assay: Protective index, ratio of TD50 for Sprague-Dawley rat to ED50 for Sprague-Dawley rat assessed as protection from maximum electric shock-induced seizures; format: functional; outline: as §4
# [14] = system: Rattus norvegicus; assay: Anticonvulsant activity in po dosed maximum electric shock-induced Sprague-Dawley rat assessed as time of peak effect; format: functional; outline: as §4
# [15] = system: Mus musculus; assay: Anticonvulsant activity in CF-1 albino mouse assessed as protection against 6 Hz psychomotor seizure at 75 mg/kg, ip measured after 0.25 hrs; format: functional; conditions: route intraperitoneal
# Outline: (§5)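 6-Hz psychomotor seizure in male CF-1 mice, compound suspended in 0.5% methylcellulose/water, given ip (100 or 75 mg/kg). Corneal stimulation with 0.2 ms monopolar rectangular pulses at 6 Hz for 3 s, 32 mA, constant-current device. Protected if normal exploratory behaviour resumes within 10 s. Tested 0.25–4 h after dosing; value is mice protected out of four.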
# [16] = system: Mus musculus; assay: Anticonvulsant activity in CF-1 albino mouse assessed as protection against 6 Hz psychomotor seizure at 75 mg/kg, ip measured after 0.5 hrs; format: functional; conditions: route intraperitoneal; outline: as §5
# [17] = system: Mus musculus; assay: Anticonvulsant activity in CF-1 albino mouse assessed as protection against 6 Hz psychomotor seizure at 75 mg/kg, ip measured after 1 hr; format: functional; conditions: route intraperitoneal; outline: as §5
# [18] = system: Mus musculus; assay: Anticonvulsant activity in CF-1 albino mouse assessed as protection against 6 Hz psychomotor seizure at 75 mg/kg, ip measured after 2 hrs; format: functional; conditions: route intraperitoneal; outline: as §5
# [19] = system: Mus musculus; assay: Anticonvulsant activity in CF-1 albino mouse assessed as protection against 6 Hz psychomotor seizure at 75 mg/kg, ip measured after 4 hrs; format: functional; conditions: route intraperitoneal; outline: as §5
# [20] = system: Mus musculus; assay: Anticonvulsant activity in ip dosed CF-1 albino mouse assessed as protection from maximal electric shock-induced seizures measured after 0.5 hrs; format: functional; conditions: read-out: MED; outline: as §1
# [21] = system: Mus musculus; assay: Anticonvulsant activity in ip dosed CF-1 albino mouse assessed as protection against subcutaneous pentylenetetrazol-induced seizures measured after 4 hrs; format: functional; conditions: read-out: MED
# Outline: (§6)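 scPTZ test in male CF-1 mice. Compound suspended in 0.5% methylcellulose/water, ip at 30, 100 or 300 mg/kg. Pentylenetetrazole 85 mg/kg (CD97, clonic seizures lasting at least 5 s) given subcutaneously at the test time, read at 0.5 and 4 h. Value is the minimum dose protecting half or more of the animals.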
# [22] = system: Mus musculus; assay: Neurotoxicity in ip dosed CF-1 albino mouse assessed as motor impairment measured after 0.5 hrs by rotarod test; format: toxicity, organism-based; conditions: in vivo; outline: as §2
# [23] = system: Mus musculus; assay: Neurotoxicity in CF-1 albino mouse assessed as inability to grasp rotarod at 300 mg/kg, ip measured after 0.5 hrs by rotarod test; format: toxicity, organism-based; parameters: dose 300 mg/kg, route intraperitoneal; conditions: in vivo; outline: as §2
# [24] = system: Mus musculus; assay: Neurotoxicity in CF-1 albino mouse assessed as loss of […] reflex at 300 mg/kg, ip measured after 0.5 hrs by rotarod test; format: toxicity, organism-based; parameters: dose 300 mg/kg, route intraperitoneal; conditions: in vivo; outline: as §2
# [25] = system: Mus musculus; assay: Anticonvulsant activity in ip dosed CF-1 albino mouse assessed as protection against subcutaneous pentylenetetrazol-induced seizures measured after 0.5 hrs; format: functional; conditions: read-out: MED; outline: as §6
# [26] = system: Mus musculus; assay: Neurotoxicity in CF-1 albino mouse assessed as myoclonic jerks at 300 mg/kg, ip measured after 4 hrs by rotarod test; format: toxicity, organism-based; parameters: dose 300 mg/kg, route intraperitoneal; conditions: in vivo
# [27] = Neurotoxicity in ip dosed CF-1 albino mouse assessed as motor impairment by rotarod test; format: toxicity, organism-based; conditions: in vivo
# [28] = system: Mus musculus; assay: Anticonvulsant activity in CF-1 albino mouse assessed as protection against 6 Hz psychomotor seizure at 100 mg/kg, ip measured after 0.25 hrs; format: functional; conditions: route intraperitoneal; outline: as §5
# [29] = system: Mus musculus; assay: Anticonvulsant activity in CF-1 albino mouse assessed as protection against 6 Hz psychomotor seizure at 100 mg/kg, ip measured after 0.5 hrs; format: functional; conditions: route intraperitoneal; outline: as §5
# [30] = system: Mus musculus; assay: Anticonvulsant activity in CF-1 albino mouse assessed as protection against 6 Hz psychomotor seizure at 100 mg/kg, ip measured after 1 hr; format: functional; conditions: route intraperitoneal; outline: as §5
# [31] = system: Mus musculus; assay: Anticonvulsant activity in CF-1 albino mouse assessed as protection against 6 Hz psychomotor seizure at 100 mg/kg, ip measured after 2 hrs; format: functional; conditions: route intraperitoneal; outline: as §5
# [32] = system: Mus musculus; assay: Anticonvulsant activity in CF-1 albino mouse assessed as protection against 6 Hz psychomotor seizure at 100 mg/kg, ip measured after 4 hrs; format: functional; conditions: route intraperitoneal; outline: as §5
# [33] = system: Mus musculus; assay: Anticonvulsant activity in ip dosed CF-1 albino mouse assessed as protection against 6 Hz psychomotor seizures; format: functional
# Outline: (§7)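 6-Hz test (32 mA, 0.2 ms pulses at 6 Hz for 3 s, corneal) in male CF-1 mice dosed ip. Quantified at the time of peak effect in groups of eight across at least three doses giving 10–90% effect. ED50 and TD50 (minimal neurological toxicity) obtained by regression; PI = TD50/ED50.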
# [34] = organism: Mus musculus; assay: Protective index, ratio of TD50 for CF-1 albino mouse to ED50 for CF-1 albino mouse assessed as protection from 6 Hz psychomotor seizure; format: functional; outline: as §7
# [35] = system: Mus musculus; assay: Anticonvulsant activity in ip dosed 6 Hz psychomotor-induced seizure in CF-1 albino mouse assessed as time of peak effect; format: functional
smiles,measurement,setting,value
O=C1CC(c2ccccc2Br)C(=O)N1CN1CCN(c2cccc(Cl)c2)CC1 (racemic),Activity,[1],inactive
same,minimal effective dose,[2],100 mg/kg
same,Activity,[3],Non-toxic
same,Activity,[4],Non-toxic
same,Activity,[5],0%
same,Activity,[6],25%
same,Activity,[7],50%
same,Activity,[8],100%
same,Activity,[9],100%
same,Activity,[10],Non-toxic
same,ED50,[11],26.4 mg/kg
same,TD50,[12],126 mg/kg
same,Ratio TD50/ED50,[13],4.77
same,Time,[14],4 h
same,Activity,[15],25%
same,Activity,[16],25%
same,Activity,[17],25%
same,Activity,[18],25%
same,Activity,[19],25%
O=C1CC(c2ccccc2F)C(=O)N1CN1CCOCC1 (racemic),minimal effective dose,[20],100 mg/kg
same,minimal effective dose,[2],100 mg/kg
same,minimal effective dose,[21],300 mg/kg
same,MTC,[22],300 mg/kg
same,Activity,[4],Non-toxic
same,Activity,[23],Toxic
same,Activity,[24],Toxic
same,minimal effective dose,[25],300 mg/kg
same,Activity,[26],Toxic
same,Activity,[5],25%
same,Activity,[6],25%
same,Activity,[7],50%
same,Activity,[8],50%
same,Activity,[9],25%
same,Activity,[10],Non-toxic
same,TD50,[27],253 mg/kg
same,Activity,[28],100%
same,Activity,[29],100%
same,Activity,[30],100%
same,Activity,[31],75%
same,Activity,[32],25%
same,ED50,[33],103 mg/kg
same,Ratio TD50/ED50,[34],2.46
same,Time,[35],4 h
